We go through eleven compounds from ChEMBL document CHEMBL1128728, “Synthesis and evaluation of terbenzimidazoles as topoisomerase I inhibitors” (J Med Chem, 1995).

pIC50: −log10 of the molar value. Some results are limits rather than exact numbers.

For test [1], the system named is RPMI 8402. In words: Cytotoxicity against Camptothecin-resistant (CPT -K5) cell line. The class given is functional, cell-based. Conditions: Homo sapiens. The method in brief: (§1)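 MTT microtiter tetrazolium assay; human lymphoblast RPMI 8402 and camptothecin-resistant CPT-K5 grown in suspension at 37 °C, 5% CO2, RPMI medium with 10% heat-inactivated FBS, 2 mM L-glutamine, penicillin 100 U/mL, streptomycin 0.1 mg/mL. Continuous exposure to varying drug concentrations; MTT read at end of day 4; IC50 calculated.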

For test [2], the system named is RPMI 8402. In words: Cytotoxicity against Human lymphoblast (RPMI 8402) cell line. The class given is functional, cell-based. The method in brief:
as §1

For test [3], the system named is DNA topoisomerase 1 (Bos taurus). Nature of the test: The compound was tested for topoisomerase-1 mediated DNA cleavage, activity is expressed as REC(relative effective concentration) i.e., concentration relative to Hoechst 33342.
Test [4] has as its system KB. Nature of the test: Cytotoxicity against human epidermoid carcinoma vinblastine-selected multidrug-resistant (KBV-1) cell line. The class given is functional, cell-based. The method in brief: (§2)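 Human epidermoid carcinoma KB3-1 and vinblastine-selected MDR1-overexpressing KBV-1 grown as monolayers in 5% CO2, Dulbecco's medium with 10% heat-inactivated FBS. Cytotoxicity by MTT microtiter tetrazolium assay after continuous exposure to varying drug concentrations for 4 days; IC50 calculated.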

Test [5] relates to KB 3-1. In words: Cytotoxicity against human epidermoid carcinoma (KB3-1) cell line. It counts as functional, cell-based. The method in brief:
as §2

Test [6] relates to KB 3-1. Nature of the test: Cytotoxicity against human epidermoid carcinoma (KB3-1) cell line. It counts as functional, cell-based. The method in brief: (§3)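 KB3-1 epidermoid carcinoma cells and KBV-1, their vinblastine-selected MDR1-overexpressing variant, were grown as monolayers in 5% CO2 in Dulbecco's medium with 10% heat-inactivated FBS. Viability was measured by MTT tetrazolium microtiter assay after 4 days of continuous exposure to varying drug concentrations, and IC50 was calculated.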

Test [7] deals with RPMI 8402. In words: Cytotoxicity against Camptothecin-resistant (CPT -K5) cell line. It counts as functional, cell-based. Particulars: Homo sapiens. The method in brief:
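MTT tetrazolium assay in 96-well plates on CPT-K5, a camptothecin-resistant variant of human lymphoblast RPMI 8402, grown in suspension at 37 °C, 5% CO2 in RPMI medium with 10% heat-inactivated FBS, 2 mM L-glutamine, penicillin and streptomycin. Cells were exposed continuously to varying drug concentrations, with MTT read at the end of day 4. IC50 was calculated.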

In test [8] the test system is KB. Nature of the test: Cytotoxicity against human epidermoid carcinoma vinblastine-selected multidrug-resistant (KBV-1) cell line. The class given is functional, cell-based. The method in brief:
as §3

Take `CCCc1ccc2[nH]c(-c3ccc4[nH]c(-c5ccc6[nH]cnc6c5)nc4c3)nc2c1`: the pIC50 in the test with RPMI 8402 [1] was 4.70; with RPMI 8402 [2], 5.12. In addition, the Relative concentration in test [3] is 100.

Turning to `c1ccc2[nH]c(-c3ccc4[nH]c(-c5ccc6[nH]cnc6c5)nc4c3)nc2c1`, the figures for the pIC50 in the test on RPMI 8402 [1] and in the test with RPMI 8402 [2] were 4.55 and 4.85, respectively. The Relative concentration in test [3] amounted to 1.1.

For `c1cc(-c2ccc3[nH]c(-c4ccc5[nH]c(-c6ccc7[nH]cnc7c6)nc5c4)nc3c2)ccn1`, the negative logarithm of the IC50 (pIC50) with RPMI 8402 [1] is 5.60; in the test with KB [4] it was 8.00; in the test with RPMI 8402 [2], 7.46; in the test with KB 3-1 [5], 7.70. The Relative concentration in test [3] was 2.

As for `CCOc1ccc(-c2nc3cc(-c4nc5cc(N6CCN(C)CC6)ccc5[nH]4)ccc3[nH]2)cc1`, the pIC50 was 8.00 in the test on KB 3-1 [6], 6.05 in the test on RPMI 8402 [7], 7.52 in the test on RPMI 8402 [2] and 5.92 with KB [8].

As to `COc1ccc(-c2nc3cc(-c4nc5cc(C#N)ccc5[nH]4)ccc3[nH]2)cc1`, the negative logarithm of the IC50 (pIC50) with RPMI 8402 [2] was 4.57. In test [3], this compound displayed a Relative concentration of 3.3.

As for `N#Cc1ccc2[nH]c(-c3ccc4[nH]cnc4c3)nc2c1`, the pIC50 in the test on RPMI 8402 [2] is < 4.60. In addition, the Relative concentration in test [3] came to 1000.

Turning to `c1ccc(-c2ccc3[nH]c(-c4ccc5[nH]c(-c6ccc7[nH]cnc7c6)nc5c4)nc3c2)cc1`, the pIC50 in the test on RPMI 8402 [1] is 6.24; in the test on KB [4] it was 6.46; with RPMI 8402 [2] it was 7.05; in the test with KB 3-1 [5] it was 6.24. Moreover, in test [3], the Relative concentration was found to be 2.

In the case of `c1ccc(-c2ccc3[nH]c(-c4ccc5[nH]c(-c6ccc7[nH]cnc7c6)nc5c4)nc3c2)nc1`, the negative logarithm of the IC50 (pIC50) was 5.24 in the test with RPMI 8402 [1], 7.05 with KB [4], 6.80 in the test on RPMI 8402 [2] and 7.30 with KB 3-1 [5]. This compound displayed a Relative concentration in test [3] of 3.3.

As for `N#Cc1ccc2[nH]c(-c3ccc4[nH]c(-c5ccc6[nH]cnc6c5)nc4c3)nc2c1`, the pIC50 with RPMI 8402 [1] and in the test with RPMI 8402 [2] was < 4.60 each time. This compound had a Relative concentration in test [3] of 1.

As for `COc1ccc(-c2nc3cc(-c4nc5cc(-c6nc7cc(C#N)ccc7[nH]6)ccc5[nH]4)ccc3[nH]2)cc1`, in the test with RPMI 8402 [2], the pIC50 was < 4.70. This compound showed a Relative concentration in test [3] of 1000.

Take `c1cncc(-c2ccc3[nH]c(-c4ccc5[nH]c(-c6ccc7[nH]cnc7c6)nc5c4)nc3c2)c1`: the pIC50 with RPMI 8402 [1] was 5.60; in the test on KB [4] it was 7.70; in the test with RPMI 8402 [2] it was 7.46; in the test with KB 3-1 [5], 7.70. In test [3], this compound had a Relative concentration of 2.

As a reminder, the pIC50 is −log10 of the IC50, conventionally taken in molar units.
